Results reported in publication PMC8717589 (ACS Omega, 2021).
Where two headings read alike, the source gives them in different places.

Columns and labels:
[1] = system: L. infantum MHOM/TN/80/IPT1 promastigotes; assay: L. infantum promastigotes viability assay; assay type: cell-based, Leishmania infantum; conditions: 72 h; for inhibition at 20 µM: read-out: Percentage of inhibition at 20 μM, L. infantum MHOM/TN/80/IPT1
Method in brief: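 Late log/stationary promastigotes were seeded in RPMI-PY at 2.5 × 10^6/mL. They were treated 72 h at 26 °C with 1:2 or 2:3 dilutions from 20 to 0.31 μM, with DMSO vehicle control, in duplicate. MTS/PMS was added at 26 °C until formazan formed, then A492 was read. Growth inhibition is relative to DMSO. IC50 from a normalized-response nonlinear fit with unconstrained Hill slope. Mean and 95% CI, ≥3 independent experiments.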

[2] = system: DH82 cells; assay: Cytotoxicity assay; assay type: cell-based, canine; conditions: IC50 on L. infantum MHOM/TN/80/IPT1; CC50 72 h
Method in brief: (§1)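 THP-1 (RPMI-1640, 10% FBS; 5 × 10^6 cells/mL) were PMA-differentiated (20 ng/mL, 48 h). DH82 (EMEM, 15% FBS; 2 × 10^5/well) were attached overnight. Both were exposed 72 h at 37 °C to 2, 10, 20, 80 and 200 μM, with DMSO control, in duplicate. Read-out was MTS/PMS A492, with % inhibition at 200 μM.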

[3] = Cytotoxicity assay; assay type: cell-based, canine; conditions: dog, DH82 cells
Method in brief: as §1

[4] = system: THP-1 cells; assay: Cytotoxicity assay; assay type: cell-based, human; conditions: for THP-1 selectivity index (CC50/IC50): IC50 on L. infantum MHOM/TN/80/IPT1, CC50 72 h
Method in brief: as §1

[5] = Cytotoxicity assay; assay type: cell-based, human; conditions: human, PMA-differentiated THP-1 cells (macrophage-like)
Method in brief: as §1

[6] = Leishmania infantum, read-out: L. infantum MHOM/TN/80/IPT1 IC50 (95% CI), promastigotes, 72 h, MTS

Row | Structure (SMILES) | IC50 [1, 6] [µM] | inhibition at 20 µM ([1]; Leishmania infantum) [%] | DH82 selectivity index (CC50/IC50) [2] | CC50 at 72 h [3] [µM] | THP-1 selectivity index (CC50/IC50) [4] | CC50 at 72 h [5] [µM] | IC50 ([1]; read-out: L. infantum MHOM/TN/80/IPT1 IC50 (95% CI), promastigotes, MTS) [µM] | inhibition at 200 µM ([4]; Homo sapiens, THP-1, 72 h, read-out: Percentage of inhibition at 200 μM, THP-1) [%]
1 | CCOC(=O)c1cn(CC(c2cn(C)c3ccc(C)cc23)c2cn(C)c3ccc(C)cc23)c(C)c1C(=O)OC [1c] | > 20 | 43 | – | – | – | – | – | –
2 | CCOC(=O)c1c(C(=O)OC)cn(CC(c2cn(C)c3cc(Br)ccc23)c2cn(C)c3cc(Br)ccc23)c1C [1d] | > 20 | 11 | – | – | – | – | – | –
3 | COC(=O)c1c(C)ncn1CC(c1c[nH]c2ccccc12)c1c[nH]c2ccccc12 [2a] | 10 | – | 3.5 | 35.3 | 3.8 | 37.9 | – | –
4 | COC(=O)c1c(C)ncn1CC(c1c[nH]c2ccc(C)cc12)c1c[nH]c2ccc(C)cc12 [2b] | 7.7 | – | 3.2 | 24.8 | 3.5 | 26.9 | – | –
5 | CCc1ncn(CC(c2c[nH]c3ccc(C)cc23)c2c[nH]c3ccc(C)cc23)c1C(=O)OC [2c] | 10 | – | 2.3 | 23.5 | 3.8 | 38.6 | – | –
6 | COC(=O)c1c(C)ncn1CC(c1c[nH]c2cc(Br)ccc12)c1c[nH]c2cc(Br)ccc12 [2d] | 8.5 | – | 2.2 | 18.9 | 1.8 | 15.4 | – | –
7 | COC(=O)c1c(C)ncn1CC(c1cn(C)c2ccccc12)c1cn(C)c2ccccc12 [2e] | 4.9 | – | 5.0 | 24.3 | 11.3 | 55.4 | – | –
8 | CCOC(=O)c1c(C)ncn1CC(c1cn(C)c2ccc([N+](=O)[O-])cc12)c1cn(C)c2ccc([N+](=O)[O-])cc12 [2f] | 4.9 | – | >41 | > 200 | 7.2 | 35.1 | – | –
9 | Cc1cn(CC(c2c[nH]c3ccccc23)c2c[nH]c3ccccc23)nn1 [3a] | > 20 | 22 | – | – | – | – | – | –
10 | Cc1cn(CC(c2cn(C)c3ccccc23)c2cn(C)c3ccccc23)nn1 [3b] | < 8 | – | 3.9 | 31.9 | >25 | > 200 | 8.1 | 33
11 | C[C@@H]1[C@H](O)[C@@H](C)/C=C/C=C/C=C/C=C/C=C/C=C/C=C/[C@H](O[C@@H]2O[C@H](C)[C@@H](O)[C@H](N)[C@@H]2O)C[C@@H]2O[C@](O)(C[C@@H](O)C[C@@H](O)[C@H](O)CC[C@@H](O)C[C@@H](O)CC(=O)O[C@H]1C)C[C@H](O)[C@H]2C(=O)O [Amph B, amphotericin B, reference compound] | 0.064 | – | >3333 | > 200 | 45.8 | 2.8 | – | –
12 | c1ccc2c(Cc3c[nH]c4ccccc34)c[nH]c2c1 [DIM, 3,3′-diindolylmethane, reference compound] | > 20 | 10 | – | – | – | – | – | –
13 | CCCCCCCCCCCCCCCCOP(=O)([O-])OCC[N+](C)(C)C [Milt, miltefosine, reference compound] | 2.9 | – | 33.6 | 95.9 | 9.8 | 27.8 | – | –
14 | N=C(N)c1ccc(OCCCCCOc2ccc(C(=N)N)cc2)cc1 [Pent, pentamidine, reference compound] | 2.6 | – | – | 10.6 | – | 103 | – | –
